# From article PMC6497404 (Vaccine, 2019)
# Key:
# [1] = test system: BALB/c mice; experiment: Serum antibody ELISA after immunization with antigen-pulsed dendritic cells; format: in vivo, mouse; conditions: after first booster; mimotope-pulsed DCs i.p.; sera diluted 1:200
# Summary of the method: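 Female BALB/c mice, 5–7 weeks old. Bone-marrow DCs pulsed with peptide antigen (1 μM) on day 6, matured with PGE₂ (10⁻⁷M) plus LPS (2 μg/ml) for 24h from day 7, washed on day 9. 5 × 10⁵ DCs in DPBS given i.p., with i.p. boosts of fresh pulsed DCs without adjuvant at days 14 and 28. Controls received DCs or DPBS. Sera diluted 1:200 and tested by ELISA.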
# [2] = test system: C. albicans SC5314 (disseminated candidiasis in BALB/c mice); experiment: Active vaccination; format: in vivo, Candida albicans; conditions: mimotope-pulsed DCs; lethal i.v. challenge; extended observation
Sequence,Antibody ELISA titers in immune sera against the mimotope [1],Protection against disseminated candidiasis (mimotope vaccination) [2]
SYLTTGGFW [PS28],highest,–
HYKTYGGYW [PS31],highest,–
SWYEGLRLI [PS55],–,neither of the two other mimotopes PS55 or PS76 induced protection
WVPPGSWYL [PS2],highest,–
YRQFVTGFW [PS76],–,neither of the two other mimotopes PS55 or PS76 induced protection
